{"source": "ChEMBL document CHEMBL2401617", "about": "“Synthesis and biological evaluation of some novel thiazole compounds as potential anti-inflammatory agents” (2013)", "type_in_all_cases": "functional", "key": {"Rattus norvegicus [1]": {"tested_on": "Rattus norvegicus", "assay": "Antiinflammatory activity in albino Wistar rat assessed as inhibition of carrageenan-induced paw oedema at 10 mg/kg, po administered 1 hr prior to carrageenan challenge measured at 3 hrs by plethysmometeric analysis relative to control", "how_it_was_run": "(§1)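 Albino Wistar rats of either sex (130–150 g), 6 per group, fasted 12 h with water ad libitum. Indomethacin 10 mg/kg was given orally in 1 ml 20% v/v DMSO; controls received vehicle. One hour later, 0.1 ml 1% w/v carrageenan in 0.9% saline was injected subplantar into the left hind paw. Paw volume was read by plethysmometer at 0 and 1–4 h. % inhibition = [1 − (Vt/Vc)] × 100.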"}, "Rattus norvegicus [2]": {"tested_on": "Rattus norvegicus", "assay": "Antiinflammatory activity in albino Wistar rat assessed as inhibition of carrageenan-induced paw oedema at 10 mg/kg, po administered 1 hr prior to carrageenan challenge measured at 2 hrs by plethysmometeric analysis relative to control", "how_it_was_run": "as §1"}, "Rattus norvegicus [3]": {"tested_on": "Rattus norvegicus", "assay": "Antiinflammatory activity in albino Wistar rat assessed as inhibition of carrageenan-induced paw oedema at 10 mg/kg, po administered 1 hr prior to carrageenan challenge measured at 4 hrs by plethysmometeric analysis relative to control", "how_it_was_run": "as §1"}, "Rattus norvegicus [4]": {"tested_on": "Rattus norvegicus", "assay": "Antiinflammatory activity in albino Wistar rat assessed as inhibition of carrageenan-induced paw oedema at 10 mg/kg, po administered 1 hr prior to carrageenan challenge measured at 1 hr post carrageenan challenge by plethysmometeric analysis relative to control", "how_it_was_run": "as §1"}}, "data": [{"smiles": "COc1ccc2c(c1)c(CC(=O)O)c(C)n2C(=O)c1ccc(Cl)cc1", "note": "[INDOMETHACIN]", "values": [{"measurement": "inhibition in vivo at 10 mg/kg", "setting": "Rattus norvegicus [1]", "result": 75.5, "unit": "%"}, {"measurement": "inhibition in vivo at 10 mg/kg", "setting": "Rattus norvegicus [2]", "result": 45.1, "unit": "%"}, {"measurement": "inhibition in vivo at 10 mg/kg", "setting": "Rattus norvegicus [3]", "result": 91.3, "unit": "%"}, {"measurement": "inhibition in vivo at 10 mg/kg", "setting": "Rattus norvegicus [4]", "result": 10.5, "unit": "%"}]}]}
